Results taken from ChEMBL document CHEMBL4513216, “Probing the Open Global Health Chemical Diversity Library for Multistage-Active Starting Points for Next-Generation Antimalarials” (ACS Infect Dis, 2020).

Assay: Toxicity liver stage against HepG2, at 10uM
Format: cell-based
Design: test concentration 10 uM, cell line HepG2-A16-CD81EGFP
Details: human, HepG2-A16-CD81EGFP cells; read-out: INHIBITION
How it was run: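 Uninfected HepG2-A16-CD81EGFP cells, 3 × 10^3 per well, 1536-well, plated on prespotted compound at 10 μM final, parasite-free screening media added to match infected plates; puromycin 10 μM positive, DMSO 0.5% negative; run in parallel with 48 h PbLuc assay at 37 °C, 5% CO2; viability by CellTiter-Glo luminescence, normalized to controls.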

Row | SMILES | cytotoxicity at 10 µM
1 | Cc1cc(NCc2ccc(N3CCNC(=O)C3)cc2)nc(C)n1 | -4.99%
2 | O=C(c1ccco1)N(CC(F)(F)F)C1CCOCC1 | -12.3%
3 | Cn1cc(-c2nc(C3CCN(CC4CC4)CC3)cc3c2ncn3C)cn1 | -1.86%
4 | CS(=O)(=O)N1CCO[C@@H]2CN(Cc3ccc(F)cc3)C[C@@H]2C1 | 4.74%
5 | O=C(CCO)N1CC2(CCN(c3ccccc3)C2)C1 | 8.76%
6 | CN(C)C[C@H]1OC[C@@H]2CCN(C(=O)NCc3cccc(F)c3)C[C@@H]21 | 6.98%
7 | CS(=O)(=O)N1CCCCC12CCN(C(=O)c1ccccc1)C2 (stereo not given) | -148%
8 | NC(=O)N1Cc2nccn2CC(Cn2ncccc2=O)C1 (stereo not given) | 3.19%
9 | Cc1noc([C@@]23CCO[C@@H]2CCN(C(=O)c2cc(C)on2)C3)n1 | 10.9%
10 | COCc1ncn2c1CN(S(=O)(=O)c1cccc(OC)c1)CC2 | 3.47%
11 | CN(C)S(=O)(=O)N1CCC2(COCc3cnc(NCC4CC4)nc32)C1 (stereo not given) | 7.66%
12 | COCCO[C@H]1CCN(C(=O)NC2CC2)[C@H]1Cc1cnn(C)c1 | 8.36%
13 | O=C(Cc1ccsc1)N1C[C@@H]2C[C@@H](c3nnc(C4CC4)o3)O[C@@H]2C1 | -142%
14 | CCn1nc(C)c2nc(C)nc(NCCc3ccc(C)cc3)c21 | 50.9%
15 | N#Cc1cn[nH]c1NCc1cc(Cl)cc(Cl)c1O | 19.1%
16 | Nc1nnc(Cn2nnc(-c3ccccc3F)n2)s1 | 3.09%
17 | Cc1ccc(Nc2nccc(C3CN(C(C)C)C3)n2)nc1 | -26.2%
18 | CN1CCCC[C@@H]2[C@H]1[C@@H](c1ccccc1)CCN2S(=O)(=O)N1CCCC1 | -1.03%
19 | CC(C)C(=O)N1CCC(n2nc(-c3ccco3)ccc2=O)CC1 | -2.44%
20 | Cc1nc2cc(C3CCN(Cc4ccccc4F)C3)nn2c(O)c1C (stereo not given) | 5.52%
21 | CC(C)(C)NC(=O)Cn1c(=O)n(Cc2ccco2)c2ncccc21 | -6%
22 | CN1CCC(Cc2cc(Nc3ncccn3)ncn2)CC1 | 1.05%

Row | SMILES | cytotoxicity at 10 µM
23 | Cc1ccnc(NC(=O)C2CCCO2)c1 (stereo not given) | -11.3%
24 | COC(=O)CN(C(=O)c1cc(C)c(F)cc1F)c1cccc(C)n1 | 6.9%
25 | COC(=O)CC1CCCCN1CC(=O)Nc1ccc(F)cc1Cl (stereo not given) | 14%
26 | CCc1ccc(C(=O)NC2CCN(c3ccn(C)n3)C2)o1 (stereo not given) | -0.577%
27 | CCOC1CCN(C(=O)NCc2ccc(CN3CCOCC3)cc2)CC1 | 7.31%
28 | Cc1noc(C)c1CN(C)Cc1csc(-c2ccccc2F)n1 | 37.2%
29 | COCc1cc(N(C)Cc2cnccn2)nc(C(C)(C)C)n1 | 8.24%
30 | CCc1nc(C2NC3(CCCC3)C(=O)N2CC2CC2)cs1 (stereo not given) | -1.09%
31 | CCc1noc(C(C)N2CCN(c3ncnc4sccc34)CC2)n1 (stereo not given) | 56.3%
32 | COc1cc(OC)cc(N2CCC(NC(=O)c3cccn3C)CC2)c1 | -2.1%
33 | CC(NC(=O)c1cccs1)(C(N)=O)c1cccc(C(F)(F)F)c1 (stereo not given) | -3.42%
34 | CN(Cc1ccco1)C(=O)CN1CCCC1c1cccs1 (stereo not given) | -3.62%
35 | COc1cccc(CN2CCCC2c2ccc[nH]2)c1 (stereo not given) | -1.38%
36 | NC(=O)COc1cccc(CN2CCCC2c2ccc[nH]2)c1 (stereo not given) | 8.58%
37 | CCc1noc(CS(=O)(=O)Cc2ccccc2C)n1 | 16.8%
38 | Cc1ccc(C2CCCN2CC(=O)N(CCC#N)c2ccccc2)cc1 (stereo not given) | -6.89%
39 | CCNC(=O)NC(=O)CN1CCC(c2c[nH]c3ccc(OC)cc23)CC1 | -12.9%
40 | COC1CCN(C(=O)C2CC(=O)N(c3ccccc3Br)C2)CC1 (stereo not given) | -3.57%
41 | Cc1nc(C)c(C(=O)NCC(c2ccccc2Cl)N2CCOCC2)s1 (stereo not given) | 1.4%
42 | O=C(CCCn1cncn1)NC1(c2ccc(Cl)cc2)CCC1 | 6.66%
43 | CN(C)C(=O)c1cc(S(=O)(=O)N2CCCC2Cn2ccnc2)cn1C (stereo not given) | 12.2%
44 | Cc1ccc(C(N)c2cccs2)cc1 (stereo not given) | -0.367%

Row | SMILES | cytotoxicity at 10 µM
45 | CCS(=O)(=O)NCC(=O)N1CC2(CCCC2)c2c(F)cccc21 | 1.56%
46 | CCN(CC(=O)NC)C(=O)Cc1csc(C(C)C)n1 | -3.61%
47 | CCn1nc(C)c(S(=O)(=O)Nc2cccc(C(=O)O)c2C)c1C | -0.731%
48 | CC(NCc1ccccc1O)c1ccc(-n2ccnc2)cc1 (stereo not given) | -46.9%
49 | CCCNC(=O)CN1CCOC(CC)C1 (stereo not given) | 2.98%
50 | CC(=O)c1ccc(NC(=O)NCc2cccc(N(C)C)n2)cc1C | 6.45%
51 | CC(C)c1cc(C(=O)NCC2(C(N)=O)CCOCC2)nn1C(C)(C)C | 10.3%
52 | CC(C)c1nsc(N2CCCOCC2)n1 | -7.86%
53 | CCC(C)CS(=O)(=O)NC(=O)C1CCC1 (stereo not given) | -7.88%
54 | O=C(COC1CCCC1)NC(C(=O)Nc1cc[nH]n1)c1ccccc1 (stereo not given) | -10.7%
55 | Fc1ccc(OCCNC2CCN(Cc3ccncc3)CC2)c(F)c1 | -11.1%
56 | Cn1c(CCN2CCN(c3ccc(O)cc3)CC2)nc2ccccc21 | -37.5%
57 | CCOc1ccccc1CNC(=O)NCC(c1cnn(C)c1)N(C)C (stereo not given) | 4.15%
58 | Cc1cc(NCCCNS(C)(=O)=O)nc2ccccc12 | -4.69%
59 | COc1ccc(Oc2cc(CN)ccn2)cc1 | 3.98%
60 | CCc1nnc(CN2CCC(C3CCCCCN3C(=O)C3CC3)CC2)o1 (stereo not given) | -49.7%
61 | CCC(O)CN(C)Cc1nnc2ccccn12 (stereo not given) | -26.7%
62 | CCS(=O)(=O)N(C)C1CCN(C(=O)c2cccc(Cl)c2)CC1 | -13.7%
63 | c1cnn(CC2CN(c3ncnc4ccsc34)CCO2)c1 (stereo not given) | 38.7%
64 | Cn1ccnc1CN1CCC2(CC1)COCCN(c1ncccn1)C2 | 11.3%
65 | CCO[C@H]1CC[C@H]2[C@@H]1OCCN2C(=O)COc1ccccc1 | -88.5%
66 | CN(C)C(=O)N1CCn2c(Cn3cccn3)cnc2C1 | -76.7%

Row | SMILES | cytotoxicity at 10 µM
67 | O=C(CC1CC1)N1CCC2(COCc3cnc(N4CCOCC4)nc32)C1 (stereo not given) | -82.1%
68 | O=C(c1cscn1)N1C[C@H]2CN(Cc3nccs3)C[C@H]2C1 | -65.4%
69 | Cc1ccc(C(=O)N2C[C@H]3CCC[C@@]3(COCC3CCOCC3)C2)o1 | -66.3%
70 | CC[C@H](C)[C@H](N)C(=O)N1CC(=O)c2sc(NCc3ccccc3)nc2C1 | -9.58%
71 | Cc1ccc(C(=O)N2CC[C@@]3(O)CCN(C(=O)N(C)C)C[C@H]3C2)cc1Cl | -45.5%
72 | N#Cc1ccccc1CN1CCC2(CC1)CC(c1ccccc1)C(=O)N2 (stereo not given) | -44.8%
73 | CSC(C)CCN(Cc1ccccn1)Cc1sccc1C (stereo not given) | -2.49%
74 | CCCc1cc(CNC2CCN(c3cc(C(C)C)nc(C)n3)CC2)on1 | -13.6%
75 | NC1(C(=O)NCC2CCCN(Cc3cccc4nonc34)C2)CCC1 (stereo not given) | -43.8%
76 | CCc1cc(N2CCC(NCCSc3nnnn3C)CC2)nc(C)n1 | -15.2%
77 | COc1cc(F)ccc1-c1cnc(N)cn1 | -11.4%
78 | Oc1cc(CNCCCN2CCCC2)nc2ccc(F)cc12 | -56%
79 | O=C(NCCn1ccnc1-c1cc2n(n1)CCNC2)c1ccncc1 | -2.66%
80 | Oc1cc(CN2CCC(O)(Cn3ccnc3)CC2)nc2ccc(F)cc12 | -44.5%
81 | CCNc1ncc(C(=O)NCc2csc(-c3ncccn3)n2)cn1 | 6.59%
82 | Cc1nnc(-c2cccc(N3CCC(NC(C)CC(C)C)CC3)c2)s1 (stereo not given) | 0.363%
83 | CCc1ccc(C2CC(=O)Nc3cc(OC)c(NS(C)(=O)=O)cc32)o1 (stereo not given) | 3.25%
84 | CC(C)N1CCCn2nc(C(=O)NCc3ccccc3F)cc2C1 | -4.87%
85 | O=C(c1ccon1)N1CCCCC1c1nc2cc(F)ccc2[nH]1 (stereo not given) | 2.58%
86 | CCc1cccc(OC2CN(C(=O)[C@@H](N)[C@@H](C)O)C2)c1 | -3.92%
87 | CN(Cc1ccccc1)c1ncccc1CNC1CN2CCC1CC2 (stereo not given) | 1.63%
88 | CN1CCCC2(CCN(Cc3cncn3C3CCCCC3)C2)C1=O (stereo not given) | -5.96%

Row | SMILES | cytotoxicity at 10 µM
89 | CC(=O)N1CCc2c(nc(N(C)C)nc2NCc2cccs2)C1 | -50.6%
90 | CCOC(=O)c1sc2ccsc2c1CNC(=O)CCOC | -16.7%
91 | Cc1ccoc1C(=O)N1CCCC(c2cc(C(F)(F)F)[nH]n2)C1 (stereo not given) | 2.4%
92 | CN(Cc1cccs1)C(=O)CN1CCOC(Cn2cncn2)C1 (stereo not given) | -23.7%
93 | O=C(NCCc1ccn(-c2ccccc2)n1)N1CCSCC1 | -2.71%
94 | CCc1noc(C(C)N2CCN(Cc3noc(C)n3)CC2)n1 (stereo not given) | -4.48%
95 | Cc1cnn(CC2CCCN2CCc2nc3ccccc3c(=O)[nH]2)c1 (stereo not given) | -5.79%
96 | CC(C)(C)c1nc(CN2CCCC(Cn3cncn3)C2)cs1 (stereo not given) | -4.54%
97 | COc1cc(C)c(S(=O)(=O)NCc2cccnc2N(C)C)c(C)c1 | 12.2%
98 | Cc1nccn1CCCn1cncc1-c1ccc2c(c1)CC(C)N2C (stereo not given) | 0.94%
99 | CN1CCC2(COCCN(Cc3ccc4c(c3)OCO4)C2)C1 (stereo not given) | -2.05%
100 | O=S(=O)(c1ccccc1)N1CCC2(CCCN2Cc2cccc(Cl)c2)C1 (stereo not given) | -130%
101 | O=C(C1CCC2(CCN(Cc3cccnc3)CC2)CO1)N1CCCC1 (stereo not given) | -108%
102 | O=C(NCc1cncc2c1CCN(C1CCOCC1)C2)c1ccco1 | -0.758%
103 | c1ccc(C[C@H]2CN(Cc3nccs3)CC[C@@H]2OCC2CC2)cc1 | -62.3%
104 | CO[C@@H]1CCN(Cc2nccs2)C[C@@H]1Cc1ccccc1 | -69.5%
105 | CC(C)n1nc(CN(C)C)c2c1CN(C(=O)CC1CC1)CC2 | -6.72%
106 | O=C([C@H]1CN(Cc2ccccc2F)C[C@H]2OCC[C@@H]12)N1CCCO1 | 13%
107 | c1cnc(N2CCO[C@H]3CN(CC4CCC4)C[C@H]32)cn1 | -102%
108 | c1cncc(N2CCO[C@H]3CN(CC4CCOC4)C[C@H]32)c1 (stereo not given in full) | -95.7%
109 | Cc1cc(CN2C[C@@H]3CC[C@H]2CN(Cc2[nH]cnc2C)C3)on1 | -2.34%
110 | CCc1ncc(C(=O)N2CC[C@H]3CC[C@@H](C2)N3C)cn1 | -7.09%
